Read-outs that look alike come from different tables or passages of the source. Marks after values point to notes of the source that are not given here.
What was measured:
[1] = system: L5/L6 spinal nerve ligated male Sprague Dawley rats; assay: Thermal hypersensitivity; type: in vivo, rat; conditions: for AUC, paw withdrawal latency (thermal): vehicle AUC=55.52 ± 2.74; for effect on thermal hyperalgesia compared to vehicle or post injury baseline: morphine (10 mg), all time-points and total AUC
[2] = system: L5/L6 spinal nerve ligated male Sprague Dawley rats; assay: Mechanical hypersensitivity; type: in vivo, rat; conditions: for AUC, paw withdrawal threshold (mechanical): vehicle AUC=22.07 ± 3.02
male Sprague Dawley rats [3] = type: in vivo, rat
Procedure, shortened: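 CCK-8sulf (30 ng/0.5 μL, in water) went into the RVM 10 min before. Naloxone (10 mg/kg sc, saline) was given 20 min before. Radiant heat to the plantar hind paw gave withdrawal latency, compared with baseline.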

CCK-1 receptor = conditions: read-out: Ki at the CCK-1 receptor; ref Agnes et al., 2008; cited from earlier work
CCK-2 receptor = conditions: read-out: Ki at the CCK-2 receptor; ref Agnes et al., 2008; cited from earlier work
[4] = molecular target: human δ opioid receptor (hDOR) (Homo sapiens, UniProt P41143); conditions: ref Agnes et al., 2008, cited from earlier work
delta opioid receptor = conditions: ref Agnes et al., 2008; Hruby et al., 2003; cited from earlier work
[5] = molecular target: rat μ opioid receptor (MOR) (Rattus norvegicus, UniProt P33535); conditions: ref Agnes et al., 2008, cited from earlier work
μ opioid receptor = conditions: read-out: Ki at the μ opioid receptor; ref Agnes et al., 2008; cited from earlier work
mu opioid receptor = conditions: ref Agnes et al., 2008; Hruby et al., 2003; cited from earlier work
[6] = system: sham-operated male Sprague Dawley rats; assay: Thermal paw withdrawal latency in sham-operated animals, intrathecal; type: in vivo, rat; conditions: 45 min time point
Procedure, shortened: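 Sham rats had the L5/L6 nerves exposed without ligation, then 5–7 days recovery. An intrathecal catheter ending at the lumbar cord was placed under ketamine/xylazine, with 5–7 days recovery. Test compound in 33% EtOH/water was injected in 5 μL with a 9 μL saline flush. Radiant heat was focused on the ipsilateral hind paw, and latencies were read blinded every 15 min for 60 min. In crossovers, vehicle rats were redosed ≥5 h later.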

δ opioid receptor = conditions: read-out: Ki at the δ opioid receptor; ref Agnes et al., 2008; cited from earlier work
male Sprague Dawley rats [7] = assay: Rotarod test for motor impairment or sedation, intrathecal; type: in vivo, rat; conditions: 180 s cutoff
[8] = system: L5/L6 spinal nerve ligated male Sprague Dawley rats; type: in vivo, rat
[9] = 30 μg/5μL intrathecal (gabapentin 30 μg)

rat μ opioid receptor (MOR), sequence (P33535 whole entry): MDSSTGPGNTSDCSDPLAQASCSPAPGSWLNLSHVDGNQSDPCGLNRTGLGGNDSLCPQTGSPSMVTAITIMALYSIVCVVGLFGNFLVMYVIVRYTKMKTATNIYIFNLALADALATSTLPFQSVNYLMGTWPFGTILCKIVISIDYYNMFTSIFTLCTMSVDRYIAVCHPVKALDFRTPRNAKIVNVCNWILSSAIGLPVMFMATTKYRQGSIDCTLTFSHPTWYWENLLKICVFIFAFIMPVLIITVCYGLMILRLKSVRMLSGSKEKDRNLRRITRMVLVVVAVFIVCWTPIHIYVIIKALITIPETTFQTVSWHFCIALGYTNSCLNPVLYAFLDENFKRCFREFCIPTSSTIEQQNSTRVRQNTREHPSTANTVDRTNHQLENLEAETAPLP
human δ opioid receptor (hDOR), sequence (P41143 whole entry): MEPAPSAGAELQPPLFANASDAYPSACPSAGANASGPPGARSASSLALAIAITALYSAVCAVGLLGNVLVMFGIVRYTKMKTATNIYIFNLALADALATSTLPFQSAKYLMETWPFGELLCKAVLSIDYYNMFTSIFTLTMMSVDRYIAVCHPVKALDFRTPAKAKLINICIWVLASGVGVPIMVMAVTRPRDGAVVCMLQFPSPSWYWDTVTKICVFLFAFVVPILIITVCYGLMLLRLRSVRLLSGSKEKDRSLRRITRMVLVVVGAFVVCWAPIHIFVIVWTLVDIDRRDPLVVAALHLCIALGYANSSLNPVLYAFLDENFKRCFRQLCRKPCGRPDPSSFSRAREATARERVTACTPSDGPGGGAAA

NCC1(CC(=O)O)CCCCC1 [gabapentin, reference compound]
AUC, paw withdrawal latency (thermal) ([1]; gabapentin (30 mg) intrathecal): 104.72 ± 11.01
effect on thermal hyperalgesia compared to vehicle or post injury baseline ([1]; gabapentin (30 mg) intrathecal): significant efficacy
AUC, paw withdrawal threshold (mechanical) [2, 9]: 25.97 ± 6.68

CN1CC[C@]23c4c5ccc(O)c4O[C@H]2[C@@H](O)C=C[C@H]3[C@H]1C5 [morphine, reference compound]
effect on thermal hyperalgesia compared to vehicle or post injury baseline ([1]; gabapentin (30 mg) intrathecal): significant efficacy
Paw Withdrawal Latency (Sec ± SEM) (male Sprague Dawley rats [3]; RVM 60 ng/0.5μl with pretreatment (−20min) of naloxone (subcutaneous; 10mg/kg)): 18.70** Sec

H-Tyr^1-DNle^2-Gly^3-Trp^4-Nle^5-Asp^6-Phe^7-NH2 [RSA 504]
Ki (CCK-1 receptor): 11.2 nM
attenuation of thermal hyperalgesia compared to vehicle ([1]; 1 μg/5μL intrathecal): did not produce a significant effect
attenuation of thermal hyperalgesia compared to vehicle and post-injury baseline ([1]; 10 μg/5μL and 30 μg/5μL intrathecal, 30 min time point): significantly attenuated
AUC, paw withdrawal latency (thermal) ([1]; 10 μg/5μL intrathecal): 83.61 ± 6.40
AUC, paw withdrawal latency (thermal) ([1]; 30 μg/5μL intrathecal): 111.10 ± 7.97
A50, antihyperalgesic dose response curve ([1]; intrathecal, peak effect 30 min, day 7 after SNL): 6.09 μg/5μL
Ki (CCK-2 receptor): 16 nM
EC50 ([4]; read-out: EC50 in GTP-γ-S binding assay at hDOR): 5.5 nM
Emax in GTP-γ-S binding assay at hDOR [4]: 81 nM
in vitro activity in the MVD for delta opioid receptor activity (delta opioid receptor): 23 nM
EC50 ([5]; read-out: EC50 in GTP-γ-S binding assay at MOR): 0.47 nM
Emax in GTP-γ-S binding assay at MOR [5]: 110 nM
attenuation of mechanical hypersensitivity compared to vehicle ([2]; 3 μg/5μL intrathecal): No significance
attenuation of mechanical hypersensitivity compared to post-injury baseline ([2]; 3 μg/5μL intrathecal, 15, 30 and 45 min post administration): Significant attenuation
AUC, paw withdrawal threshold (mechanical) ([2]; 3 μg/5μL intrathecal): 32.53 ± 4.39
attenuation of mechanical hypersensitivity compared to vehicle ([2]; 10 μg/5μL and 30 μg/5μL intrathecal (RSA 504: 30 min; RSA 601: all time points)): significant attenuation
AUC, paw withdrawal threshold (mechanical) ([2]; 10 μg/5μL intrathecal (morphine 10 μg)): 39.38 ± 3.17
AUC, paw withdrawal threshold (mechanical) [2, 9]: 44.80 ± 4.93
A50, antiallodynic dose response curve ([2]; intrathecal, peak effect 30 min, day 7 after SNL, von Frey): 4.67 μg/5μL
Ki (μ opioid receptor): 27 nM
in vitro activity in GPI for mu opioid receptor activity (mu opioid receptor): 210 nM
Paw Withdrawal Latency (Sec ± SEM) (male Sprague Dawley rats [3]; RVM 60 ng/0.5μl with pre-administration (−10min) of CCK-8sulf (RVM; 30 ng/0.5 μL)): 22.35^† Sec
effect on CCK-8 induced thermal hypersensitivity (male Sprague Dawley rats [3]; RVM administration, effect not significantly attenuated by naloxone): reversed the CCK-8 hypersensitivity
paw withdrawal latencies in sham animals [6]: significantly increased
Ki (δ opioid receptor): 23 nM
motor impairment or sedation on the rotarod (male Sprague Dawley rats [7]): did not result in motor impairment
antinociceptive tolerance (day 7 A50 compared to day one) ([8]; intrathecal administration over 7 days): not significantly different
A50, reconstructed antihyperalgesic dose response curve, day 7 ([8]; intrathecal, 30 min, day 7 after 30 μg/5μL/day for 6 days (14 days after SNL)): 6.45 μg/5μL
A50, antihyperalgesic dose response curve, day one ([8]; intrathecal, 30 min, treatment day 1 (7 days after SNL)): 5.89 μg/5μL

— paper PMC3105124 (Brain research, 2011)
